Data from ChEMBL document CHEMBL4052603, “Branimycins B and C, Antibiotics Produced by the Abyssal Actinobacterium Pseudonocardia carboxydivorans M-227” (2017).
Values after ≈ are worked out from the molar mass of the structure shown.

Tests used:
Assay type in all cases: functional
Streptococcus pyogenes = assay: Antibacterial activity against Streptococcus pyogenes 81293 by CLSI method
Method in brief: (§1)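 CLSI procedure on Mueller-Hinton agar, supplemented per CLSI conditions for S. pneumoniae, S. pyogenes and N. meningitidis.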

Micrococcus luteus = assay: Antibacterial activity against Micrococcus luteus ATCC 14452 by CLSI method
Method in brief: (§2)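 CLSI susceptibility testing on Mueller-Hinton agar; clinical isolates came from patients with infections.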

Escherichia coli [1] = assay: Antibacterial activity against Escherichia coli ESS by CLSI method; method in brief: as §2
Enterococcus faecalis [2] = assay: Antibacterial activity against Enterococcus faecalis 10544 by CLSI method; method in brief: as §2
Neisseria meningitidis = assay: Antibacterial activity against Neisseria meningitidis 71327 by CLSI method; method in brief: as §1
Klebsiella pneumoniae = assay: Antibacterial activity against Klebsiella pneumoniae ATCC 700603 by CLSI method
Staphylococcus aureus [3] = assay: Antibacterial activity against Staphylococcus aureus 11497 by CLSI method; method in brief: as §2
[4] = test system: Corynebacterium urealyticum; assay: Antibacterial activity against Corynebacterium urealyticum 1492 by CLSI method
Method in brief: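 CLSI procedure on trypticasein soy agar with 5% sheep blood.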

Clostridium perfringens = assay: Antibacterial activity against Clostridium perfringens 103281 by CLSI method
Pseudomonas aeruginosa = assay: Antibacterial activity against Pseudomonas aeruginosa PAO1 after 20 hrs by spectrophotometric method; settings: PAO1, 20 h
Staphylococcus aureus [5] = assay: Antibacterial activity against Staphylococcus aureus ATCC 43300 by CLSI method
Bacteroides fragilis [6] = assay: Antibacterial activity against Bacteroides fragilis ATCC 25285 by CLSI method
Escherichia coli [7] = assay: Antibacterial activity against Escherichia coli MB2884 after 20 hrs by spectrophotometric method; settings: MB2884, 20 h
Streptococcus pneumoniae = assay: Antibacterial activity against Streptococcus pneumoniae 64412 by CLSI method; method in brief: as §1
Haemophilus influenzae [8] = assay: Antibacterial activity against Haemophilus influenzae ATCC 49247 by CLSI method
Enterococcus faecalis [9] = assay: Antibacterial activity against Enterococcus faecalis ATCC 51299 by CLSI method; method in brief: as §2
Staphylococcus aureus [10] = assay: Antibacterial activity against Staphylococcus aureus ATCC 6538P by CLSI method; method in brief: as §2
Staphylococcus aureus [11] = assay: Antibacterial activity against methicillin-resistant Staphylococcus aureus MB5393 by CLSI method
Method in brief: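 Broth microdilution: 90 μL diluted inoculum plus 8.4 μL medium (LB or BHI) and 1.6 μL compound dilution. Compounds tested as 2-fold serial dilutions from 160 to 0.31 μg/mL, in triplicate. Vancomycin (32 to 4 μg/mL) served as positive control and amphotericin B (16 to 0.25 μg/mL) as negative control.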

[12] = test system: Mycobacterium tuberculosis; assay: Antibacterial activity against Mycobacterium tuberculosis MDR-2 by CLSI method
Method in brief: (§3)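 Agar proportion method for slowly growing mycobacteria on Middlebrook 7H10 agar supplemented with 10% OADC and 0.5% glycerol.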

Bacteroides fragilis [13] = assay: Antibacterial activity against Bacteroides fragilis 61592 by CLSI method
Staphylococcus aureus [14] = assay: Antibacterial activity against Staphylococcus aureus ATCC 25923 by CLSI method; method in brief: as §2
[15] = test system: Mycobacterium tuberculosis; assay: Antibacterial activity against Mycobacterium tuberculosis MDR-1 by CLSI method; method in brief: as §3
Enterococcus faecalis [16] = assay: Antibacterial activity against Enterococcus faecalis ATCC 29212 by CLSI method; method in brief: as §2
Haemophilus influenzae [17] = assay: Antibacterial activity against Haemophilus influenzae 10996 by CLSI method; method in brief: as §2
[18] = test system: Mycobacterium tuberculosis; assay: Antibacterial activity against Mycobacterium tuberculosis H37Rv by CLSI method; method in brief: as §3
Acinetobacter baumannii = assay: Antibacterial activity against Acinetobacter baumannii MB5973 after 20 hrs by spectrophotometric method; settings: MB5973, 20 h
Enterococcus faecium = assay: Antibacterial activity against Enterococcus faecium 10701 by CLSI method; method in brief: as §2
Staphylococcus aureus [19] = assay: Antibacterial activity against methicillin-sensitive Staphylococcus aureus MB2865 by CLSI method
Method in brief: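 MSSA MB2865 tested with diluted inoculum mixed with medium (LB or BHI) plus compound dilution. Twofold serial dilutions from 160 to 0.31 μg/mL, in triplicate. Penicillin G (0.312 to 0.039 μg/mL) was the positive control and amphotericin B (16 to 0.25 μg/mL) the negative control.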

Structure (SMILES) | MIC (Streptococcus pyogenes) [µg/mL] | MIC (Micrococcus luteus) [µg/mL] | MIC (Escherichia coli [1]) [µg/mL] | MIC (Enterococcus faecalis [2]) [µg/mL] | MIC (Neisseria meningitidis) [µg/mL] | MIC (Klebsiella pneumoniae) [µg/mL] | MIC (Staphylococcus aureus [3]) [µg/mL] | MIC [4] [µg/mL] | MIC (Clostridium perfringens) [µg/mL] | MIC (Pseudomonas aeruginosa) [µg/mL] | MIC (Staphylococcus aureus [5]) [µg/mL] | MIC (Bacteroides fragilis [6]) [µg/mL] | MIC (Escherichia coli [7]) [µg/mL] | MIC (Streptococcus pneumoniae) [µg/mL] | MIC (Haemophilus influenzae [8]) [µg/mL] | MIC (Enterococcus faecalis [9]) [µg/mL] | MIC (Staphylococcus aureus [10]) [µg/mL] | MIC (Staphylococcus aureus [11]) [µg/mL] | MIC [12] [µg/mL] | MIC (Bacteroides fragilis [13]) [µg/mL] | also measured
COC[C@H]1C(=O)O[C@H]([C@H](O)CO)[C@H](C)/C=C(\C)[C@@]23O[C@H]4[C@H](O)[C@H](C)[C@@H](O)[C@@H]2[C@H]4C=C[C@H]13 | > 128 | 1 (≈ 2.28 µM) | 64 (≈ 146 µM) | > 64 | 32 (≈ 73 µM) | > 80 | > 64 | 8 (≈ 18.2 µM) | 32 (≈ 73 µM) | > 80 | > 64 | 32 (≈ 73 µM) | > 80 | > 128 | 32 (≈ 73 µM) | > 64 | > 128 | > 160 | > 32 | 128 (≈ 292 µM) | MIC (Staphylococcus aureus [14]): > 64 µg/mL; MIC [15]: > 32 µg/mL; MIC (Enterococcus faecalis [16]): > 64 µg/mL; MIC (Haemophilus influenzae [17]): > 64 µg/mL; MIC [18]: > 32 µg/mL; MIC (Acinetobacter baumannii): > 80 µg/mL; MIC (Enterococcus faecium): > 64 µg/mL; MIC (Staphylococcus aureus [19]): > 160 µg/mL
COC[C@H]1[C@@H](O)[C@@H]2O[C@@]34/C(C)=C/[C@@H](C)[C@@H]([C@H](O)CO)OC(=O)[C@H](COC)[C@H]3C=C[C@@H]2[C@H]4[C@@H]1O | > 128 | 16 (≈ 34.1 µM) | 128 (≈ 273 µM) | 64 (≈ 137 µM) | 64 (≈ 137 µM) | > 80 | > 64 | 16 (≈ 34.1 µM) | 16 (≈ 34.1 µM) | > 80 | > 64 | 128 (≈ 273 µM) | > 80 | > 128 | > 64 | > 64 | 32 (≈ 68.3 µM) | 20 to 40 (≈ 42.7 to 85.4 µM) | > 32 | > 128 | MIC (Staphylococcus aureus [14]): 64 µg/mL (≈ 137 µM); MIC [15]: > 32 µg/mL; MIC (Enterococcus faecalis [16]): > 64 µg/mL; MIC (Haemophilus influenzae [17]): > 64 µg/mL; MIC [18]: > 32 µg/mL; MIC (Acinetobacter baumannii): > 80 µg/mL; MIC (Enterococcus faecium): > 64 µg/mL; MIC (Staphylococcus aureus [19]): 80 µg/mL (≈ 171 µM)
